ChEMBL document CHEMBL4304739, “Discovery of 3-(Indol-5-yl)-indazole Derivatives as Novel Myeloid Differentiation Protein 2/Toll-like Receptor 4 Antagonists for Treatment of Acute Lung Injury” (J Med Chem, 2019)
The source made the active and inactive calls. The calls are words filed in the database; no cut-off is given here.

What was measured:
[1] = target: Mitogen-activated protein kinase kinase kinase 4 (Homo sapiens) (UniProt Q9Y6R4); assay: Inhibition of wild-type human partial length MAP3K4 (G1319 to E1608 residues) expressed in bacterial expression system at 1 uM by Kinomescan method
Procedure, shortened: (§1)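 Binding-competition screen on the KINOMEscan platform, run by the provider, with the test compound at 1 μM. Readout is percent of control: (test signal − positive control signal)/(negative control signal − positive control signal) × 100. The DMSO negative control is set as 100% Ctrl and a control compound as 0% Ctrl. Lower values mean stronger hits.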

[2] = target: Dual specificity tyrosine-phosphorylation-regulated kinase 1B (Homo sapiens) (UniProt Q9Y463); assay: Inhibition of wild-type human full length DYRK1B (M1 to S629 residues) expressed in bacterial expression system at 1 uM by Kinomescan method
Procedure, shortened: (§2)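 KINOMEscan competition binding screen at 1 μM compound. Results reported as % of control = (test − positive control)/(DMSO negative control − positive control) × 100, where lower values mean stronger hits.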

Mus musculus [3] = assay: Antiinflammatory activity in LPS-induced C57BL/6 mouse model of acute lung injury assessed as appearance of normal pulmonary lobule structure at 5 to 10 mg/kg, iv pretreated for 15 mins followed by LPS stimulation and measured after 6 hrs by H and E staining-based microscopic analysis; type: functional, organism-based
Procedure, shortened: (§3)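 Male C57BL/6 mice (18−22 g; n=8 per group). Compound in 0.1% CMC-Na given by tail vein injection 15 min before intraperitoneal LPS (20 mg/kg); controls received saline. Mice were sacrificed 6 h after LPS, and serum and lung tissue were collected.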

[4] = target: Serine/threonine-protein kinase RIO2 (Homo sapiens) (UniProt Q9BVS4); assay: Inhibition of wild-type human partial length RIOK2 (M1 to D313 residues) expressed in mammalian expression system at 1 uM by Kinomescan method; procedure, shortened: as §1
[5] = tested on: Serine/threonine-protein kinase B-raf (Homo sapiens), P15056 [V600E]; assay: Inhibition of human partial length BRAF V600E mutant (S429 to E741 residues) expressed in mammalian expression system at 1 uM by Kinomescan method; procedure, shortened: as §2
[6] = target: Casein kinase I isoform gamma-1 (Homo sapiens) (UniProt Q9HCP0); assay: Inhibition of wild-type human partial length CSNK1G1 (T15 to S353 residues) expressed in bacterial expression system at 1 uM by Kinomescan method; procedure, shortened: as §1
[7] = target: Cyclin-dependent kinase 3 (Homo sapiens) (UniProt Q00526); assay: Inhibition of wild-type human full length CDK3 (M1 to H305 residues) expressed in bacterial expression system at 1 uM by Kinomescan method; procedure, shortened: as §2
[8] = target: Tyrosine-protein kinase ZAP-70 (Homo sapiens) (UniProt P43403); assay: Inhibition of wild-type human partial length ZAP70 (D20 to G299 residues) expressed in mammalian expression system at 1 uM by Kinomescan method
Procedure, shortened: (§4)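 Single-concentration screen at 1 μM on the KINOMEscan panel (98 kinases), run by the platform provider. Results are given as percent of control: % Ctrl = [(test signal − positive control signal)/(negative control signal − positive control signal)] × 100. DMSO serves as negative control (100% Ctrl) and a control compound as positive control (0% Ctrl). Lower values mean stronger binding hits.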

[9] = target: NUAK family SNF1-like kinase 2 (Homo sapiens) (UniProt Q9H093); assay: Inhibition of wild-type human partial length SNARK (P22 to A333 residues) expressed in mammalian expression system at 1 uM by Kinomescan method; procedure, shortened: as §4
[10] = target: RAC-beta serine/threonine-protein kinase (Homo sapiens) (UniProt P31751); assay: Inhibition of wild-type human partial length AKT2 expressed in bacterial expression system at 1 uM by Kinomescan method; procedure, shortened: as §2
Mus musculus [11] = assay: Antiinflammatory activity in LPS-induced C57BL/6 mouse model of acute lung injury assessed as reduction in IL1beta mRNA level at 10 mg/kg, iv pretreated for 15 mins followed by LPS stimulation and measured after 6 hrs by SYBR green staining-based qRT-PCR analysis; type: functional, organism-based
Procedure, shortened: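 Total lung RNA extracted, with DNase I removal of residual DNA. Quantitative PCR with mouse gene primers; each gene normalized to β-actin. C57BL/6 mice given compound iv 15 min before intraperitoneal LPS (20 mg/kg) and killed at 6 h.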

[12] = target: Serine/threonine-protein kinase B-raf (Homo sapiens) (UniProt P15056); assay: Inhibition of wild-type human partial length BRAF (S429 to E741 residues) expressed in mammalian expression system at 1 uM by Kinomescan method; procedure, shortened: as §1
[13] = target: Serine/threonine-protein kinase pim-1 (Homo sapiens) (UniProt P11309); assay: Inhibition of wild-type human partial length PIM1 (A15 to K313 residues) expressed in bacterial expression system at 1 uM by Kinomescan method; procedure, shortened: as §1
[14] = target: Insulin-like growth factor 1 receptor (Homo sapiens) (UniProt P08069); assay: Inhibition of wild-type human partial length IGF1R (L972 to D1294 residues) expressed in bacterial expression system at 1 uM by Kinomescan method; procedure, shortened: as §1
[15] = target: Tyrosine-protein kinase ABL1 (Homo sapiens) (UniProt P00519); assay: Inhibition of wild-type human non-phosphorylated ABL1 (S229 to K512 residues) expressed in mammalian expression system at 1 uM by Kinomescan method; procedure, shortened: as §2
[16] = target: Serine/threonine-protein kinase STK11 (Homo sapiens) (UniProt Q15831); assay: Inhibition of wild-type human full length LKB1 (M1 to Q433 residues) expressed in bacterial expression system at 1 uM by Kinomescan method; procedure, shortened: as §2
[17] = target: MAP/microtubule affinity-regulating kinase 3 (Homo sapiens) (UniProt P27448); assay: Inhibition of wild-type human full length MARK3 (M1 to L729 residues) expressed in bacterial expression system at 1 uM by Kinomescan method; procedure, shortened: as §2
Mus musculus [18] = assay: Antiinflammatory activity in LPS-induced C57BL/6 mouse model of acute lung injury assessed as reduction in airspace inflammation at 5 to 10 mg/kg, iv pretreated for 15 mins followed by LPS stimulation and measured after 6 hrs by H and E staining-based microscopic analysis; type: functional, organism-based; procedure, shortened: as §3
[19] = target: Glycogen synthase kinase-3 beta (Homo sapiens) (UniProt P49841); assay: Inhibition of wild-type human full length GSK3B (M1 to T433 residues) expressed in mammalian expression system at 1 uM by Kinomescan method; procedure, shortened: as §2
[20] = target: MAP kinase-activated protein kinase 2 (Homo sapiens) (UniProt P49137); assay: Inhibition of wild-type human partial length MAPKAPK2 (V48 to D345 residues) expressed in bacterial expression system at 1 uM by Kinomescan method; procedure, shortened: as §1
[21] = target: Inhibitor of nuclear factor kappa-B kinase subunit beta (Homo sapiens) (UniProt O14920); assay: Inhibition of wild-type human full length IKK-beta (M1 to S756 residues) expressed in mammalian expression system at 1 uM by Kinomescan method; procedure, shortened: as §2
[22] = target: MAP kinase-interacting serine/threonine-protein kinase 1 (Homo sapiens) (UniProt Q9BUB5); assay: Inhibition of wild-type human full length MKNK1 (M1 to L424 residues) expressed in mammalian expression system at 1 uM by Kinomescan method; procedure, shortened: as §2
[23] = target: Fibroblast growth factor receptor 3 (Homo sapiens) (UniProt P22607); assay: Inhibition of wild-type human partial length FGFR3 (R442 to S771 residues) expressed in bacterial expression system at 1 uM by Kinomescan method; procedure, shortened: as §1

O=C(Nc1ccc2[nH]nc(-c3ccc4[nH]ccc4c3)c2c1)c1c(Cl)cccc1Cl
inhibition [1]: inactive | inhibition [2]: inactive | Activity (Mus musculus [3]): Active | inhibition [4]: inactive | inhibition [5]: inactive | inhibition [6]: inactive | inhibition [7]: inactive | inhibition [8]: inactive | inhibition [9]: inactive | inhibition [10]: inactive | Activity (Mus musculus [11]): Active | inhibition [12]: inactive | inhibition [13]: inactive | inhibition [14]: inactive | inhibition [15]: inactive | inhibition [16]: inactive | inhibition [17]: inactive | Activity (Mus musculus [18]): Active | inhibition [19]: inactive | inhibition [20]: inactive | inhibition [21]: inactive | inhibition [22]: inactive | inhibition [23]: inactive
